Experimental data published in paper PMC8777244 (Biochemistry and Biophysics Reports, 2022).

B1: DH584-719: MBP-fused truncated Nox5 dehydrogenase domain residues 584–719 (56 kDa) (protein)
chain: KLHKVDFIWINRDQRSFEWFVSLLTKLEMDQAEEAQYGRFLELHMYMTSALGKNDMKAIGLQMALDLLANKEKKDSITGLQTRTQPGRPDWSKVFQKVAAEKKGKVQVFFCGSPALAKVLKGHCEKFGFRFFQENF
modifications: left off: MBP, N-terminal, kept
B2: DH528-719: MBP-fused truncated Nox5 dehydrogenase domain residues 528–719 (∼62 kDa) (protein)
chain: PTRRIFASEHAVLIGAGIGITPFASILQSIMYRHQKRKHTCPSCQHSWIEGVQDNMKLHKVDFIWINRDQRSFEWFVSLLTKLEMDQAEEAQYGRFLELHMYMTSALGKNDMKAIGLQMALDLLANKEKKDSITGLQTRTQPGRPDWSKVFQKVAAEKKGKVQVFFCGSPALAKVLKGHCEKFGFRFFQENF
modifications: left off: MBP, N-terminal, kept
B3: DH605-719: MBP-fused truncated Nox5 dehydrogenase domain residues 605–719, contains REFBD and CMBD sequences (protein)
chain: SLLTKLEMDQAEEAQYGRFLELHMYMTSALGKNDMKAIGLQMALDLLANKEKKDSITGLQTRTQPGRPDWSKVFQKVAAEKKGKVQVFFCGSPALAKVLKGHCEKFGFRFFQENF
modifications: left off: MBP, N-terminal, kept

Legend:
CaM [1] = assay: CaM binding to DHs by isothermal titration calorimetry; details: for Heat enthalpy change relative to DH665-719: fold of DH665-719 enthalpy
[2] = Size-exclusion chromatography, oligomeric states; format: physicochemical
In short: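 HPLC gel filtration of amylose-purified MBP-fused NOX5 dehydrogenase domain, run against CaM and BSA references. Column equilibrated in Tris pH 7.5 (50 mM per figure legends, 20 mM per methods) with 0.2 M NaCl (0.2–0.5 M range), plus 2 mM Ca²⁺ or 1 mM EDTA. Runs at 1.0 mL/min with 280 nm detection. 2 M urea added to partially dissociate oligomers. Species assigned by elution time.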

CaM [3] = assay: CaM interaction by size-exclusion chromatography; format: binding
In short: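 HPLC size-exclusion used a Shodex KW802.5 column at 1.0 mL/min with 280 nm detection. Buffer was Tris, pH 7.5, with 0.2 M NaCl (range 0.2–0.5 M) plus 2 mM Ca²⁺ or 1 mM EDTA. Samples were filtered through 0.45 μm. MBP-DH constructs, alone or mixed with CaM or Dansyl-CaM, were compared with BSA. Collected fractions were assayed for Dansyl fluorescence.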

Dynamic light scattering = format: physicochemical
In short: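 DLS was run on a DynaPro NanoStar. Samples at 1 mg/mL in 50 mM Tris, pH 7.5, were filtered through 0.45 then 0.1 μm and equilibrated 2 min at 25 °C. Acquisition was 5 s, with minimum peak intensity 1% and correlation cut-offs of 0.5 and 100,000 μs. Ten autocorrelation functions were averaged and fitted to decaying exponentials for the diffusion coefficient. Rh was calculated assuming spheres.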

[4] = Solubility of DH proteins in bacterial expression; format: physicochemical; details: E. coli expression
[5] = 1 mg/mL, 50 mM Tris, pH 7.5, 25 °C

Molecule | Heat enthalpy change relative to DH665-719 (CaM [1]) | SEC elution time, major peak ([2]; 50 mM Tris, pH 7.5, 0.2 M NaCl) [min] | SEC elution time, very minor peak (monomer) ([2]; 50 mM Tris, pH 7.5, 0.2 M NaCl) [min] | SEC elution time, monomer, 2 M urea ([2]; 2 M urea, 50 mM Tris, pH 7.5, 0.2 M NaCl, Species 1) [min] | SEC elution time, dimer, 2 M urea ([2]; 2 M urea, 50 mM Tris, pH 7.5, 0.2 M NaCl, Species 2) [min] | SEC elution time, trimer, 2 M urea ([2]; 2 M urea, 50 mM Tris, pH 7.5, 0.2 M NaCl, Species 3 (∼168 kDa)) [min] | SEC elution time, tetramer, 2 M urea ([2]; 2 M urea, 50 mM Tris, pH 7.5, 0.2 M NaCl, Species 4 (∼224 kDa)) [min] | Dominant oligomer, high ionic strength ([2]; >0.25 M NaCl) | Effect of DTT and Ca^2+ on HPLC profile ([2]; reducing agent DTT and Ca^2+ ions) | Effect of CaM on DH oligomer (CaM [3]; CaM binding, Ca^2+) | Decay of autocorrelation function (Dynamic light scattering; [5]) [μs] | Hydrodynamic radius (Rh) (Dynamic light scattering; [5]) [nm] | Poly-distribution (%pd) (Dynamic light scattering; [5]) [%] | Estimated average molecular weight (DLS) (Dynamic light scattering; Raleigh sphere assumption, qualitative) [kDa] | Stoichiometry, ITC CaM/DH (CaM [1]; CaM (titrant) into DH (near 2 μM), 50 mM Tris, pH 7.5, 2 mM Ca^2+, 25 °C, MBP-fused DH) | Share of D-CaM in DH fractions (CaM [3]; equal amounts of D-CaM and DH528-719, Ca^2+) | Solubility [4] | Stoichiometry nCaM/DH, ITC at high DH concentration (CaM [1]; CaM into 20–50 μM DH, Ca^2+, low value attributed to DH degradation)
B1 | approximately double | 6.7 | ~9.5 | 9.52 | 8.02 | 7.25 | 6.71 | favors trimer formation | did not affect its HPLC profile | the dimer disappeared | > 100 | 8.3 | 42.5 | ~450 |  |  |  | 
B2 | approximately double |  |  |  |  |  |  |  |  |  |  |  |  |  | 1.18 ± 0.05 | approximately half | most soluble | 
B3 | approximately double |  |  |  |  |  |  |  |  |  |  |  |  |  |  |  |  | lower than 1
